Experiments:
[1] = Cytotoxicity against mouse RAW264.7 cells assessed as cell viability at 2 to 64 uM after 24 hrs by MTT assay relative to control; type: cell-based; conditions: read-out: Activity
In short: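 MTT viability assay. RAW264.7 or HEK293T cells at (1.0−2.0) × 10^5 per well were exposed to a peptide concentration series for 24 h at 37 °C in 5% CO2. MTT was then added at 0.5 mg/mL final for 4 h; formazan was dissolved in DMSO and read at 570 nm. Results average three independent trials.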

Staphylococcus aureus [2] = assay: Antibacterial activity against Staphylococcus aureus ATCC 29213 after 24 hrs; type: functional; conditions: ATCC 29213, 24 h
In short: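 Modified NCCLS broth microdilution. Mid-log bacteria at (0.5−1) × 10^5 CFU/mL in MHB were mixed 1:1 with peptide serially diluted in 0.2% BSA and incubated 24 h at 37 °C. Absorbance was read at 492 nm; MIC is the lowest concentration inhibiting 95% of growth. At least 3 repeats.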

[3] = system: Staphylococcus epidermidis; assay: Antibacterial activity against Staphylococcus epidermidis ATCC 12228 after 24 hrs; type: functional; conditions: ATCC 12228, 24 h
In short: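 Broth microdilution. Mid-log bacteria in MHB at a final (0.5−1) × 10^5 CFU/mL were mixed with equal volumes of peptide serially diluted in 0.2% BSA. Plates were incubated 24 h at 37 °C and read at A492. MIC is the lowest concentration inhibiting 95% of growth. Each test was repeated at least 3 times.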

Escherichia coli [4] = assay: Bactericidal activity against Escherichia coli ATCC 25922; type: functional; conditions: read-out: MBC99.9
In short: (§1)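 Wells from the 24 h, 37 °C MHB microdilution plates (bacteria at a final (0.5−1) × 10^5 CFU/mL; peptide diluted in 0.2% BSA) were plated on agar and incubated overnight. MBC is the lowest concentration killing >99.9% of cells. Each test was reproduced at least 3 times.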

Escherichia coli [5] = assay: Bactericidal activity against Escherichia coli 1005; type: functional; conditions: read-out: MBC99.9; in short: as §1
[6] = system: Staphylococcus epidermidis; assay: Bactericidal activity against Staphylococcus epidermidis ATCC 12228; type: functional; conditions: read-out: MBC99.9; in short: as §1
Staphylococcus aureus [7] = assay: Bactericidal activity against Staphylococcus aureus ATCC 25923; type: functional; conditions: read-out: MBC99.9; in short: as §1
Candida albicans [8] = assay: Antifungal activity against Candida albicans cgmcc 2.2086 after 48 hrs by broth microdilution method; type: functional; conditions: cgmcc 2.2086, 48 h
In short: (§2)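 Modified CLSI M27-A2 broth microdilution. Yeast at (0.5−1) × 10^3 CFU/mL in MOPS-buffered RPMI 1640 was mixed 1:1 with peptide serially diluted in 0.2% BSA and incubated 48 h at 28 °C. Absorbance was read at 492 nm; MIC is the lowest concentration inhibiting 95% of growth. Triplicate, three biological replicates.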

Candida albicans [9] = assay: Antifungal activity against Candida albicans SP3931 after 48 hrs by broth microdilution method; type: functional; conditions: SP3931, 48 h; in short: as §2
Candida albicans [10] = assay: Antifungal activity against Candida albicans SP3876 after 48 hrs by broth microdilution method; type: functional; conditions: SP3876, 48 h; in short: as §2
Candida albicans [11] = assay: Antifungal activity against fluconazole-resistant Candida albicans 56214 after 48 hrs by broth microdilution method; type: functional; conditions: Candida albicans, 56214, 48 h; in short: as §2
Candida albicans [12] = assay: Antifungal activity against Candida albicans 14936 after 48 hrs by broth microdilution method; type: functional; conditions: Candida albicans, 14936, 48 h; in short: as §2
Candida albicans [13] = assay: Antifungal activity against fluconazole-resistant Candida albicans 17546 after 48 hrs by broth microdilution method; type: functional; conditions: Candida albicans, 17546, 48 h; in short: as §2
Candida tropicalis = assay: Antifungal activity against Candida tropicalis cgmcc 2.1975 after 48 hrs by broth microdilution method; type: functional; conditions: cgmcc 2.1975, 48 h
In short: (§3)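 Modified CLSI M27-A2 broth microdilution. Yeast were suspended in MOPS-buffered RPMI 1640 at a final (0.5−1) × 10^3 CFU/mL and mixed 1:1 with peptide serially diluted in 0.2% BSA. Plates were incubated 48 h at 28 °C and read at A492. MIC is the lowest concentration giving 95% inhibition. Run in triplicate with three biological replicates.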

Candida parapsilosis [14] = assay: Antifungal activity against Candida parapsilosis cgmcc 2.3989 after 48 hrs by broth microdilution method; type: functional; conditions: Lodderomyces parapsilosis, cgmcc 2.3989, 48 h; in short: as §3
Candida albicans [15] = assay: Fungicidal activity against Candida albicans SP3931 after 96 hrs; type: functional; conditions: SP3931, 96 h, read-out: MFC99.9
In short: (§4)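 After the 48 h, 28 °C broth microdilution in MOPS-buffered RPMI 1640 (inoculum (0.5−1) × 10^3 CFU/mL), 50 μL from each well was plated on YM agar for a further 48 h at 28 °C. MFC is the lowest concentration killing at least 99.9% of cells. Triplicate, three biological replicates.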

Candida albicans [16] = assay: Fungicidal activity against Candida albicans SP3902 after 96 hrs; type: functional; conditions: SP3902, 96 h, read-out: MFC99.9; in short: as §4
Candida albicans [17] = assay: Fungicidal activity against Candida albicans SP3876 after 96 hrs; type: functional; conditions: SP3876, 96 h, read-out: MFC99.9; in short: as §4
Candida albicans [18] = assay: Fungicidal activity against fluconazole-resistant Candida albicans 56214 after 96 hrs; type: functional; conditions: Candida albicans, 56214, 96 h; read-out: MFC99.9; in short: as §4
Candida albicans [19] = assay: Fungicidal activity against fluconazole-resistant Candida albicans 17546 after 96 hrs; type: functional; conditions: Candida albicans, 17546, 96 h; read-out: MFC99.9; in short: as §4
Candida parapsilosis [20] = assay: Fungicidal activity against Candida parapsilosis cgmcc 2.3989 after 96 hrs; type: functional; conditions: Lodderomyces parapsilosis, cgmcc 2.3989, 96 h; read-out: MFC99.9
In short: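 Wells from the 48 h, 28 °C RPMI 1640/MOPS microdilution plates were plated on YM agar and incubated a further 48 h at 28 °C. MFC is the lowest concentration killing at least 99.9% of cells. Run in triplicate with three biological replicates.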

Erythrocyte = assay: Hemolytic activity in human RBC after 1 hr; type: ADME, cell-based
In short: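 Fresh human erythrocytes, diluted 10-fold in PBS pH 7.4, were mixed with equal volumes of peptide and held 1 h at 37 °C. After centrifugation at 1000g, supernatant hemoglobin was read at 576 nm. PBS set 0% and 0.1% Triton X-100 set 100% lysis. MHC is the concentration causing 10% hemolysis. At least three experiments were run, each in technical triplicate.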

Escherichia coli [21] = assay: Antibacterial activity against Escherichia coli ATCC 25922 after 18 hrs in presence of KCl by broth dilution method; type: functional; conditions: ATCC 25922, 18 h
Escherichia coli [22] = assay: Antibacterial activity against Escherichia coli ATCC 25922 after 18 hrs in presence of MgCl2 by broth dilution method; type: functional; conditions: ATCC 25922, 18 h
Escherichia coli [23] = assay: Antibacterial activity against Escherichia coli ATCC 25922 after 18 hrs in presence of CaCl2 by broth dilution method; type: functional; conditions: ATCC 25922, 18 h
Escherichia coli [24] = assay: Antibacterial activity against Escherichia coli ATCC 25922 after 18 hrs in presence of ZnCl2 by broth dilution method; type: functional; conditions: ATCC 25922, 18 h
Escherichia coli [25] = assay: Antibacterial activity against Escherichia coli ATCC 25922 after 18 hrs in presence of FeCl3 by broth dilution method; type: functional; conditions: ATCC 25922, 18 h
Candida albicans [26] = assay: Antifungal activity against Candida albicans cgmcc 2.2086 in presence of NaCl by broth dilution method; type: functional
Candida albicans [27] = assay: Antifungal activity against Candida albicans cgmcc 2.2086 in presence of KCl by broth dilution method; type: functional
Candida albicans [28] = assay: Fungicidal activity against Candida albicans 58288 after 96 hrs; type: functional; conditions: Candida albicans, 58288, 96 h; read-out: MFC99.9; in short: as §4

Substance	viability at 24 h, up to 64 µM [1]	MIC95 (Staphylococcus aureus [2])	MIC95 [3]	MBC (Escherichia coli [4])	MBC (Escherichia coli [5])	MBC [6]	MBC (Staphylococcus aureus [7])	MIC95 (Candida albicans [8])	MIC95 (Candida albicans [9])	MIC95 (Candida albicans [10])	MIC95 (Candida albicans [11])	MIC95 (Candida albicans [12])	MIC95 (Candida albicans [13])	MIC95 (Candida tropicalis)	MIC95 (Candida parapsilosis [14])	MFC (Candida albicans [15])	MFC (Candida albicans [16])	MFC (Candida albicans [17])	MFC (Candida albicans [18])	MFC (Candida albicans [19])	other results
H-RRFRFFFRFRR-NH2	70 to 80%	4 µM	4 µM	4 µM	4 µM	4 µM	16 µM	4 µM	4 µM	4 µM	4 µM	4 µM	2 µM	1 µM	16 µM	8 µM	4 µM	4 µM	8 µM	2 µM	MFC (Candida parapsilosis [20]): 32 µM; HC10 (Erythrocyte): > 128 µM; MIC (Escherichia coli [21]): 4 µM; MIC (Escherichia coli [22]): 2 µM; MIC (Escherichia coli [23]): 4 µM; MIC (Escherichia coli [24]): 2 µM; MIC (Escherichia coli [25]): 4 µM; MIC (Candida albicans [26]): 16 µM; MIC (Candida albicans [27]): 16 µM; MFC (Candida albicans [28]): 8 µM
H-RIRIIIRIR-NH2	70 to 80%	4 µM	4 µM	8 µM	8 µM	8 µM	8 µM	4 µM	4 µM	1 µM	2 µM	2 µM	2 µM	2 µM	8 µM	8 µM	2 µM	1 µM	4 µM	2 µM	MFC (Candida parapsilosis [20]): 16 µM; HC10 (Erythrocyte): > 128 µM; MIC (Escherichia coli [21]): 8 µM; MIC (Escherichia coli [22]): 8 µM; MIC (Escherichia coli [23]): 16 µM; MIC (Escherichia coli [24]): 8 µM; MIC (Escherichia coli [25]): 8 µM; MIC (Candida albicans [26]): 16 µM; MIC (Candida albicans [27]): 4 µM; MFC (Candida albicans [28]): 4 µM
H-RIIRRIRRIIR-NH2	70 to 80%	64 µM	16 µM	32 µM	8 µM	32 µM	64 µM	16 µM	16 µM	8 µM	8 µM	8 µM	16 µM	1 µM	> 64 µM	32 µM	16 µM	16 µM	16 µM	16 µM	MFC (Candida parapsilosis [20]): > 64 µM; HC10 (Erythrocyte): > 128 µM; MIC (Escherichia coli [21]): 16 µM; MIC (Escherichia coli [22]): 16 µM; MIC (Escherichia coli [23]): 32 µM; MIC (Escherichia coli [24]): 16 µM; MIC (Escherichia coli [25]): 16 µM; MIC (Candida albicans [26]): 64 µM; MIC (Candida albicans [27]): 64 µM; MFC (Candida albicans [28]): 16 µM
